Reference: ChEMBL document CHEMBL1926564, “Design, synthesis and biological activity of original pyrazolo-pyrido-diazepine, -pyrazine and -oxazine dione derivatives as novel dual Nox4/Nox1 inhibitors” (Bioorg Med Chem, 2011)
pKi: −log10 of the molar value.

Columns and labels:
NADPH oxidase 5 = target: T1, NADPH oxidase 5 (Homo sapiens, UniProt Q96PH1); assay: Antagonist activity at human NOX5 assessed as inhibition of ROS production after 20 mins by cell-free amplex red assay; type: functional
T1 sequence (Q96PH1 whole entry): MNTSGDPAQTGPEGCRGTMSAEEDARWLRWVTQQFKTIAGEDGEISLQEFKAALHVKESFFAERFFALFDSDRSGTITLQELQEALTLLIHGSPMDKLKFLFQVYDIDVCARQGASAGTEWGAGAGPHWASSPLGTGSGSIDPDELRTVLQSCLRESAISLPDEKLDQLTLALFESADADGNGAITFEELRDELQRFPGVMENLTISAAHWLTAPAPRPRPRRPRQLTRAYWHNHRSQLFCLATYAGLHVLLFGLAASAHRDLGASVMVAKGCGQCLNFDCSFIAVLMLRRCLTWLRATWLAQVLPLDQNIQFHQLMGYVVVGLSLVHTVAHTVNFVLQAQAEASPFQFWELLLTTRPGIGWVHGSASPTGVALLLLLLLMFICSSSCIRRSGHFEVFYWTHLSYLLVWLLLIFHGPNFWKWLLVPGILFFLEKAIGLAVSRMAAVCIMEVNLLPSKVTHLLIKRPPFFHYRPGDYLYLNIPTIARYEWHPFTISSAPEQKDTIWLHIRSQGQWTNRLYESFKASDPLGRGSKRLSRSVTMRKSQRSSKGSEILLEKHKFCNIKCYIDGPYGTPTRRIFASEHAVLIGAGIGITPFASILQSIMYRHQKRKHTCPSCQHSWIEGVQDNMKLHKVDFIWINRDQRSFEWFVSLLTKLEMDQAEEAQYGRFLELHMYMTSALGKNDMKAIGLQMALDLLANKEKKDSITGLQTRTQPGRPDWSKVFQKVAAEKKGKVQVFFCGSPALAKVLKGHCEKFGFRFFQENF
In short: (§1)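 Membranes from tetracycline-induced (24 h) Nox-expressing cells or human PMN (Nox2), sucrose-gradient purified; or xanthine oxidase. Incubated in PBS with Amplex Red, HRP and cofactors; NADPH (Nox) or xanthine starts ROS. Compound 1 nM–100 µM, 20 min at 37 °C, plate-reader. Background without membranes or agonist. Ki by Cheng-Prusoff; mean of ≥3 experiments in triplicate.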

NADPH oxidase 2 = target: T2, NADPH oxidase 2 (Homo sapiens, UniProt P04839); assay: Antagonist activity at human NOX2 in human polymorphonuclear cell membrane assessed as inhibition of ROS production after 20 mins by cell-free amplex red assay; type: functional; in short: as §1
T2 sequence (P04839 whole entry): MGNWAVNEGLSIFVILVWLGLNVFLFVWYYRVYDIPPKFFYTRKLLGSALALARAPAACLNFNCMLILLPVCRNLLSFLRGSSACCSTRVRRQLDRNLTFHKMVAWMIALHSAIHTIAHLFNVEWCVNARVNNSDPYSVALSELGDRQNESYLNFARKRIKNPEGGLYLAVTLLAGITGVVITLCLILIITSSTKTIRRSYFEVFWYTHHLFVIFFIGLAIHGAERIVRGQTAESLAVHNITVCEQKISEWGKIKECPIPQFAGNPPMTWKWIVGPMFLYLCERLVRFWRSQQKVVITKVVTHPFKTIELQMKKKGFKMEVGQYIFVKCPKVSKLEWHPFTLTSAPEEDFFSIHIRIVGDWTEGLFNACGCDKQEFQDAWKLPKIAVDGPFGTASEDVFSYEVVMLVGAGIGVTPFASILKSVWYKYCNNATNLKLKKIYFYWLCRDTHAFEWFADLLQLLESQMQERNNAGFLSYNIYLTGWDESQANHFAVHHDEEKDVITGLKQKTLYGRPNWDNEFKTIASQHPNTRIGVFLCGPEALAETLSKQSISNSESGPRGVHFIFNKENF

Homo sapiens = species on record: Homo sapiens; assay: Selectivity ratio of Ki for human NOX2 to Ki for human NOX4
In short: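 Ratio of Ki values from the Amplex Red membrane ROS assay (PMN membranes for Nox2, Nox4-overexpressing membranes), NADPH-triggered, 1 nM–100 µM, 20 min at 37 °C; Ki via Cheng-Prusoff.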

NADPH oxidase 4 = target: T3, NADPH oxidase 4 (Homo sapiens, UniProt Q9NPH5); assay: Antagonist activity at human NOX4 expressed in CHO cell membrane coexpressing tetracylin repressor assessed as inhibition of ROS production after 20 mins by cell-free amplex red assay; type: functional; settings: in the assay text read “HEK293 cell membrane” for “CHO cell membrane”; in short: as §1
T3 sequence (Q9NPH5 whole entry): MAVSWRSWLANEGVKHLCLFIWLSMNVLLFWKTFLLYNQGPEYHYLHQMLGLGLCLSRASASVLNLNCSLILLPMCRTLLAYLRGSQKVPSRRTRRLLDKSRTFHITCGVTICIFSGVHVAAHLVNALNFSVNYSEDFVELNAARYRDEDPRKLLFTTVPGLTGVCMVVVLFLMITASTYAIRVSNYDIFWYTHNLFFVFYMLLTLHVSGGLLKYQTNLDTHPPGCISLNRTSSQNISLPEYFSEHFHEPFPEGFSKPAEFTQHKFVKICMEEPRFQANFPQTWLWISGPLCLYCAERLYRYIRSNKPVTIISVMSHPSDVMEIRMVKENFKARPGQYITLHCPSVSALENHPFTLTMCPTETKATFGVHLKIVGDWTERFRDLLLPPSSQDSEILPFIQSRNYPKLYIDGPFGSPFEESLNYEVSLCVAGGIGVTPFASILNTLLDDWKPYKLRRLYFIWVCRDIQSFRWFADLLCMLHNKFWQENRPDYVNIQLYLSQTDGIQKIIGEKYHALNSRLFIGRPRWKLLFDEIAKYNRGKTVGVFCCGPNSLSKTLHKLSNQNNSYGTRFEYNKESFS

NADPH oxidase 1 = target: T4, NADPH oxidase 1 (Homo sapiens, UniProt Q9Y5S8); assay: Antagonist activity at human NOX1 expressed in CHO cell membrane coexpressing tetracylin repressor assessed as inhibition of ROS production after 20 mins by cell-free amplex red assay; type: functional; in short: as §1
T4 sequence (Q9Y5S8 whole entry): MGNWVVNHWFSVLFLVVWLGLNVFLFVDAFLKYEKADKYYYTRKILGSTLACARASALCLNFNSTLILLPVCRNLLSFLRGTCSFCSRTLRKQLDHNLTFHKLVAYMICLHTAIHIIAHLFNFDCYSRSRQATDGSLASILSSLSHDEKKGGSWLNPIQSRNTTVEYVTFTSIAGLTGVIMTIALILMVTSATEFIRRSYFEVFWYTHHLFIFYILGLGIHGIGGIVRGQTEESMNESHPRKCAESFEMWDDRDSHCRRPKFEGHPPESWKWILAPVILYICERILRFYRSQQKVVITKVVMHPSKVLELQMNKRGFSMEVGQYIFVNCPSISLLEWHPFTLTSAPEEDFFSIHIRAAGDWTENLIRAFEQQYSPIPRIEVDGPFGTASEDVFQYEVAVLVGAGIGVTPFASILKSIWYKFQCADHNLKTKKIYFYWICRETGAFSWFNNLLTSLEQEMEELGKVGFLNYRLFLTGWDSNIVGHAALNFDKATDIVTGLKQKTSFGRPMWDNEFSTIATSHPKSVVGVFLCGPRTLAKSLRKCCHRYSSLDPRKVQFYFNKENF

[1] = Clearance in Sprague-Dawley rat liver microsomes assessed per mg of protein at 0.5 uM; type: ADME, Microsome; settings: read-out: CLH
In short: (§2)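 Pooled rat (male Sprague Dawley) or human (mixed-sex) liver microsomes at 0.5 mg/mL final, 0.1 M phosphate pH 7.4, compound 0.5 µM final, 0.25% DMSO, 37 °C; 1 mM NADPH starts reaction. Sampled 0–45 min, methanol quench with internal standard, LC/MS-MS; intrinsic clearance from compound loss.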

[2] = Lipophilicity, log D of the compound at pH 7.4; type: physicochemical; settings: buffer
[3] = Clearance in human liver microsomes assessed per mg of protein at 0.5 uM; type: ADME, Microsome; settings: read-out: CLH; in short: as §2
[4] = Apparent permeability across human Caco2 cells at 10 uM after 2 hrs; type: ADME, cell-based; settings: Caco-2
In short: (§3)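 Caco-2 monolayers grown 20 days, TEER >800 ohm·cm². Compound 10 µM final in HBSS pH 6.5 (1% DMSO), dosed apical (A→B) or basolateral (B→A), 2 h at 37 °C; both compartments sampled, LC–MS/MS cassette analysis with 5-point calibration.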

[5] = Efflux ratio of apparent permeability across human Caco2 cells at 10 uM after 2 hrs; type: ADME, cell-based; settings: Caco-2; in short: as §3
[6] = Fraction unbound in rat plasma containing 50% plasma protein; type: ADME, cell-free
In short: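 Rat plasma protein binding in 50% plasma; fraction unbound reported.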

Row | SMILES | pKi (NADPH oxidase 5) | pKi (NADPH oxidase 2) | Ratio Ki (Homo sapiens) | pKi (NADPH oxidase 4) | pKi (NADPH oxidase 1) | microsomal CLint at 0.5 µM [1] [µL/min/mg] | logD [2] | microsomal CLint at 0.5 µM [3] [µL/min/mg] | Papp at 2 h, 10 µM [4] [×10⁻⁶ cm/s] | efflux ratio at 2 h, 10 µM [5] | fraction unbound [6]
1 | O=c1c2c3n(c(=O)cc2[nH]n1-c1ccccc1Cl)CCCNC3 | 6.44 | 6.44 | 4.2 | 7.06 | 6.92 | – | – | – | – | – | –
2 | O=c1c2c3n(c(=O)cc2[nH]n1-c1ccccc1Cl)CCCN(Cc1ccc(Cl)cc1)C3 | 6.23 | 5.90 | – | 6.99 | 7.02 | 152 | 2.76 | 77.3 | – | – | –
3 | O=c1c2c3n(c(=O)cc2[nH]n1-c1ccccc1Cl)CCCN(Cc1ccccc1Cl)C3 | 6.21 | 5.94 | – | 7.12 | 7.06 | 164 | 2.76 | 87.1 | – | – | –
4 | COc1ccccc1CN1CCCn2c(c3c(=O)n(-c4ccccc4Cl)[nH]c3cc2=O)C1 | 6.13 | 5.75 | – | 6.95 | 6.88 | – | – | – | – | – | –
5 | COc1cccc(CN2CCCn3c(c4c(=O)n(-c5ccccc5OC)[nH]c4cc3=O)C2)c1 | 6.16 | 6.09 | – | 6.88 | 6.67 | – | – | – | – | – | –
6 | O=c1c2c3n(c(=O)cc2[nH]n1-c1ccccc1Cl)CCN(Cc1ccccc1)C3 | 5.85 | 5.70 | – | 6.85 | 6.40 | – | – | – | – | – | –
7 | CC(C)(C)OC(=O)N1CCCn2c(c3c(=O)n(-c4ccccc4Cl)[nH]c3cc2=O)C1 | 6.23 | 5.89 | – | 6.99 | 6.83 | – | – | – | – | – | –
8 | COc1cccc(CN2CCCn3c(c4c(=O)n(-c5ccccc5Cl)[nH]c4cc3=O)C2)c1.Cl | 6.14 | 5.92 | – | 6.95 | 6.95 | 60.1 | 1.99 | 35 | 22.3 | 1.91 | 0.901
9 | O=c1c2c3n(c(=O)cc2[nH]n1-c1ccccc1Cl)CCCN(Cc1cccc(Cl)c1)C3 | 6.32 | 5.94 | – | 7.00 | 6.98 | 153 | 2.76 | 81.4 | – | – | –
10 | Cl.O=c1c2c3n(c(=O)cc2[nH]n1-c1ccccc1Cl)CCCN(Cc1cccnc1)C3 | 5.94 | 5.86 | – | 7.03 | 6.68 | 31.1 | 0.92 | 21 | 1 | 18.7 | 0.029
11 | COc1ccc(CN2CCCn3c(c4c(=O)n(-c5ccccc5Cl)[nH]c4cc3=O)C2)cc1 | 6.16 | 6.11 | – | 6.94 | 6.74 | – | – | – | – | – | –
12 | COc1ccccc1-n1[nH]c2cc(=O)n3c(c2c1=O)CN(Cc1ccccn1)CCC3.Cl | 6.21 | 6.29 | – | 7.03 | 6.66 | 32.1 | 0.33 | 15.7 | 1.4 | 16.8 | 0.069
13 | O=c1c2c3n(c(=O)cc2[nH]n1-c1ccccc1Cl)CCOC3 | 6.31 | 6.36 | – | 6.81 | 6.76 | – | – | – | – | – | –
14 | O=c1c2c3n(c(=O)cc2[nH]n1-c1ccccc1Cl)CCCN(Cc1ccoc1)C3 | 6.02 | 5.99 | – | 6.95 | 6.70 | – | – | – | – | – | –
15 | COc1ccccc1-n1[nH]c2cc(=O)n3c(c2c1=O)CN(Cc1ccccc1)CCC3 | 6.17 | 6.19 | – | 6.84 | 6.66 | – | – | – | – | – | –
